Test results: ChEMBL document CHEMBL1221308, “Synthesis and biological evaluation of new jasplakinolide (jaspamide) analogs” (Bioorg Med Chem Lett, 2010)

tested on: CA46; assay: Growth inhibition of human CA46 cells […] after 24 hrs; type: functional, cell-based; conditions: Homo sapiens, CA46, 24 h
Summary of the method: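 Human CA46 Burkitt lymphoma cells treated for 24 h; growth read as cell number, IC50 derived from that count.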

For `COc1ccc([C@H]2CC(=O)O[C@@H](C)C[C@@H](C)/C=C(\C)CCC(=O)NCC(=O)N(C)[C@H](Cc3c(Br)[nH]c4ccccc34)C(=O)N2)cc1`, which IC50 is on record?
The IC50 was 0.3 µM.

With `C/C1=C\[C@H](C)C[C@H](C)OC(=O)C[C@H](c2ccccc2)NC(=O)[C@@H](Cc2c(Br)[nH]c3ccccc23)N(C)C(=O)[C@H](C)NC(=O)CC1` as the compound, how does the IC50 read?
Its IC50 is 0.2 µM.

For `COc1ccc([C@H]2CC(=O)O[C@@H](C)C[C@@H](C)/C=C(\C)CCC(=O)N[C@@H](C)C(=O)N[C@H](Cc3c(Br)[nH]c4ccccc34)C(=O)N2)cc1`, which IC50 is on record?
The IC50 was 3 µM.

Which IC50 does the source give for `COc1ccc([C@H]2CC(=O)O[C@@H](C)C[C@@H](C)/C=C(\C)C[C@@H](C)C(=O)N[C@@H](C)C(=O)N(C)[C@H](Cc3c(Br)[nH]c4ccccc34)C(=O)N2)cc1` here?
The IC50 was 0.02 µM.

`COc1ccc([C@H]2CC(=O)O[C@@H](C)C[C@@H](C)/C=C(\C)CCC(=O)N[C@@H](C)C(=O)N(C)[C@H](Cc3c[nH]c4ccccc34)C(=O)N2)cc1` was tested. Which IC50 did it give?
Its IC50 is 0.2 µM.

same assay, conditions: ca46

With `COc1ccc([C@H]2CC(=O)NC(C)C[C@@H](C)/C=C(\C)CCC(=O)N[C@@H](C)C(=O)N(C)[C@H](Cc3c(Br)[nH]c4ccccc34)C(=O)N2)cc1` (single isomer, unassigned; diastereomer 2) as the compound, how does the IC50 read?
Its IC50 is 3 µM.

`COc1ccc([C@H]2CC(=O)NC(C)C[C@@H](C)/C=C(\C)CCC(=O)N[C@@H](C)C(=O)N(C)[C@H](Cc3c(Br)[nH]c4ccccc34)C(=O)N2)cc1` (stereo in doubt) was tested. Which IC50 did it give?
Its IC50 is 0.75 µM.
